# Screening data: PubChem, several laboratories
# HSF1 inhib: HSF1 inhibition; NIH3T3-HGL HSE-luciferase, MG132-induced, luminescence 8 h; active compounds read low; hit rate 0.77% among 300,000; AID 2098; activity change, negative = inhibition, % at 7.5 µM (by protocol);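 active = more than half of replicate wells show activity change below -50%, luminescence cut by over half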;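 also: luciferase reports HSF-1 transcriptional activity via heat shock element; 0% = median of DMSO wells and -100% = zero luminescence signal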
# HSF-1 act: increases HSF-1 driven luciferase reporter signal. NIH3T3-HGL HSF-1 luciferase reporter, MG132, 8 h; 100% = twice DMSO control signal. activation, % at 9 µM. hit rate 1.7% among 300,000;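 active = mean replicate activation of at least 50% with a set share of replicates each reaching 50%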;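 also: 0% = median of the neutral control wells and 100% = twice that signal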
# Lmaj promast: inhibitors of Leishmania major promastigote growth. Leishmania major promastigotes, resazurin fluorescence viability. inhibition, % at 10 µM. hit rate 9% among 200,000; in the data active = inhibition above about 50%;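 also: promastigotes grown with compound for 44 hours at 28 °C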
# T cruzi repl: T. cruzi replication inhibition; hit rate 1.4% among 300,000; T. cruzi beta-gal in NIH3T3, luminescence, 90 h; inhibition, % (concentration not given with the values);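 active = mean inhibition across valid replicates above about 55%, limit read from the data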;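 also: signal also drops with host cell toxicity which is not excluded here; 0% = plate median of DMSO wells and 100% = zero luminescence signal; higher percent means less beta-gal luminescence so fewer parasites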
#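 Material: NIH/3T3 host cells with β-galactosidase reporter T. cruzi; Input: 5,000 host fibroblasts per well; Medium: DMEM, 2% fetal bovine serum; Compound: 50 nL DMSO compound solution per well; Schedule: 3 h host attachment, then at least 90 h co-culture; Detection: luminescent β-galactosidase signal after 60 min lysis.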
# Hsp70 act: Hsp70 transcriptional activation, primary screen; hit rate 0.04% among 200,000; AID 1203; HeLa Hsp70 promoter luciferase reporter, luminescence; scaled: vehicle 0, proteasome-inhibitor control 100%; activation, % at 10 µM;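 active = activation above the mean across all tested compounds plus 3 SD, cutoff set per campaign, cut at about 5.5% in these data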;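 also: 100% = MG132 at 30 µM as the positive control and 0% = DMSO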
# An asterisk follows results filed as active; u = inconclusive; x = not tested or not shown. The sample as a whole holds a higher share of hits than the screen did.
SMILES,HSF1 inhib,HSF-1 act,Lmaj promast,T cruzi repl,Hsp70 act
CCOc1ccc(Nc2nc(N3CCCCC3)nc(N3CCCCC3)n2)cc1,-5,-3,59*,31,0
O=C(CN1CCC(O)(c2ccc3c(c2)OCO3)CC1)OC1CCCCC1,-7,-2,97*,5,0
Cn1c(Sc2ccc(C(F)(F)F)cc2[N+](=O)[O-])nnc1-c1ccccc1,17,u,30,14,0
Cc1cccc(OCCCCCN2CCOCC2)c1,-2,17,x,-15,x
COc1ccccc1NCc1ccc([N+](=O)[O-])s1,10,11,60*,20,0
S=C(Nc1ccccc1)N1CCCCCC1,26,55*,-6,-3,0
CC(=O)c1ccc(NC(=O)CCNC(=O)c2ccccc2Cl)cc1,-5,-6,x,-3,x
O=C(c1ccccc1F)N1CCN(c2ccc([N+](=O)[O-])c3ncccc23)CC1,-2,-6,-1,-16,0
CCN(C(=O)COC(=O)CNS(=O)(=O)c1ccccc1)c1ccccc1,-1,-9,-5,-9,0
O=C(Nc1cccc(Cl)c1)OCc1cncs1,2,-4,78*,22,0
O=C(/C=C/c1ccncc1)c1cc(Cl)ccc1O,24,59*,x,66*,x
CCN(CC(=O)Nc1c(F)cccc1F)C(=O)c1csc2c1CCCC2,-3,-4,x,-5,x
Cc1cccc(NC(=O)C2CCN(S(=O)(=O)c3c(C)c(C)cc(C)c3C)CC2)n1,0,8,x,26,x
COC(=O)c1ccc(C(=O)OC)c(NC(=O)CSc2cccc[n+]2[O-])c1,-10,0,98*,17,0
O=C(CCC1CCCN(C(=O)c2ccc3c(c2)OCO3)C1)N1CCN(c2ccccn2)CC1 (stereo not given),-5,-6,-4,10,-1
O=C(COc1ccc(Br)cc1)NCCCNC(=O)c1ccncc1,0,2,x,-4,x
CCCN(CCC)CCCNC(=O)CS(=O)Cc1nc(-c2ccc(OC)c(OC)c2)oc1C (stereo not given),23,55*,7,-15,0
Cn1nnnc1SC(C(=O)Nc1cccc(C(F)(F)F)c1)c1ccccc1 (stereo not given),2,21,62*,-9,0
COc1ccc2c(c1)c(C(=O)N/N=C/c1cccc(Br)c1)c(C)n2C,9,18,x,55*,x
Cc1ccc(C(=O)NC2CCC(C)CC2)o1 (stereo not given),1,17,x,-10,x
COc1cccc(OCC(O)CN2C(C)CCCC2C)c1 (stereo not given),-4,1,4,-12,0
CCCc1cc(C(=O)Nc2cccnc2Cl)no1,8,30,-8,-9,0
Cc1cccc(NC(=S)NCCSc2ccc(Cl)cc2)c1,10,36,16,34,0
COCC1CCN(C(=O)c2oc3c(F)cccc3c2C)C1 (stereo not given),1,7,x,-3,x
CCC(=O)CCC(=O)c1ccc2ccccc2c1,-58*,-70,2,-11,0
SMILES,HSF1 inhib,HSF-1 act,Lmaj promast,T cruzi repl,Hsp70 act
CN1/C(=C\C(=O)COC(=O)Cn2nnc(-c3ccccc3)n2)C(C)(C)c2ccccc21,-4,-19,90*,18,-1
Cc1ccccc1OCC(=O)NCCNC(=O)c1cccnc1,-24,-37,x,3,x
O=C(Nc1ccc(Cl)c([N+](=O)[O-])c1)C(Sc1ccccc1)c1ccccc1 (stereo not given),1,-17,35,64*,0
Cn1cc(-c2ccccc2C(N)=O)c(=O)c2cc(Cl)ccc21,-4,4,73*,-11,0
CC(=O)c1cccc2c(O)c(C3=Nc4ccccc4C3=O)[nH]c12,33,62*,99*,-9,0
COc1ccc(CCNC(=S)NC2CCN(Cc3ccccc3)CC2)cc1OC,0,5,3,19,0
O=C(CCCn1cnc([N+](=O)[O-])n1)Nc1cccc(Cl)c1Cl,-12,-1,94*,41,0
O=c1c2c(n3nnnc3n1-c1ccccc1)-c1ccccc1CC21CCCC1,-9,-21,-6,13,0
Cc1ccc(-c2ccc(C3C(C#N)=C(N)Oc4n[nH]c(C)c43)o2)cc1 (stereo not given),23,47,101*,5,0
O=C1C2C3C=CC(C3=C(c3ccccc3)c3ccccc3)C2C(=O)N1CCO (stereo not given),0,9,98*,8,0
COc1ccc(/C=C/C(=O)c2ccc[nH]2)cc1OC,33,62*,10,-5,0
Cc1ccc(S(=O)(=O)N2C(=O)CCC2C(=O)O/N=C(\N)c2cccc([N+](=O)[O-])c2)cc1 (stereo not given),-6,-8,x,2,x
CCOC(=O)NC(NC(=S)Nc1ccc(OC)cc1)C(Cl)(Cl)Cl (stereo not given),-11,5,1,-10,0
CCCCCC(=O)Nc1nc(C)c(-c2csc(Nc3ccccc3OC)n2)s1,-1,10,73*,-6,0
Cc1cccc(C)c1OCC(O)CNC(C)C (stereo not given),-10,4,-1,-6,0
O=C(C1=C[C@H](C2CC2)C[C@H](OCc2ccc(CO)cc2)O1)N1CCN(Cc2ccc3c(c2)OCO3)CC1,-39,-53,31,44,0
CC(C)[C@H](N)C(=O)NC[C@H]1CC[C@H](C(=O)N[C@@H](Cc2ccccc2)C(=O)O)CC1,-63*,-69,x,1,x
COc1cccc(C(=S)N2CCCC2)c1OC,-3,5,x,0,x
CCn1cc(C2=NOC(C(=O)Nc3ccc4c(c3)OCO4)C2)c(C)n1 (stereo not given),5,-4,57*,-10,0
N#C/C(=C\c1ccc(Cl)cc1)c1nc2ccccc2o1,62,75*,-4,-22,0
C=CCOc1ccc(C(=O)/C=C2/C(=O)Nc3ccccc32)cc1,1,8,x,21,x
CCN(CC)CCCNC(=S)Nc1ccc(Br)cc1,0,5,83*,-1,0
O=C(NCCCN1CCOCC1)c1nn(-c2ccccc2)c(=O)c2ccccc12,-7,-4,x,-15,x
Cc1ccc(SCn2nnc3ccccc3c2=O)c(C)c1,37,66*,12,-1,0
O=C(O)c1cccc(N/N=C/c2ccc(-c3ccccc3)cc2)c1,-34,-44,-11,4,0
O=C(CSc1ccc(Cl)cc1)N/N=C/c1ccc([N+](=O)[O-])o1,28,45,x,51,x
CN(C)c1cccc(C(=O)N2CCCC(CCC(=O)N3CCN(c4ccccn4)CC3)C2)c1 (stereo not given),-3,-9,x,12,x
CCc1c(C#N)c(SCCC(=O)Nc2ccc(F)cc2)nc2c1C(=O)CC(C)(C)C2,5,24,3,56*,0
Cc1cc(C)cc(C(=O)Nc2nc3ccccc3[nH]2)c1,13,28,x,-18,x
O=C1c2ccccc2C2(c3ccc(F)cc3)NCCN12 (stereo not given),-5,1,58*,0,0
